Measured values as given in ChEMBL document CHEMBL1933011, “Probing the antiamoebic and cytotoxicity potency of novel tetrazole and triazine derivatives” (Eur J Med Chem, 2012).

Assays:
[1] = Safety index, ratio of IC50 for human HepG2 cells to IC50 for Entamoeba histolytica HM-1:IMSS; type: toxicity, cell-based; conditions: read-out: Ratio IC50
In short: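 Safety index calculated as HepG2 MTT IC50 (48 h) divided by E. histolytica HM1:IMSS IC50 (72 h microdilution).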

[2] = test system: HepG2; experiment: Cytotoxicity against human HepG2 cells up to 50 uM after 48 hrs by MTT assay; type: cell-based; conditions: hepg2, 48 h
In short: (§1)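 HepG2 in DMEM/10% FBS, 1.2 × 10^4 cells/well, grown 48 h before dosing. Compounds from 10% DMSO stocks diluted in medium, 3.13–100 µM, 48 h at 37 °C, 5% CO2. MTT (5 mg mL-1) for 4 h, DMSO solubilisation, absorbance at 570 nm (reference 655 nm). Viability is treated absorbance relative to untreated control. Triplicate, repeated thrice.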

[3] = Cytotoxicity against human HepG2 cells assessed as viable cells at 3.13 uM after 48 hrs by MTT assay; type: cell-based; conditions: read-out: Activity; in short: as §1
[4] = test system: HepG2; experiment: Cytotoxicity against human HepG2 cells after 48 hrs by MTT assay; type: cell-based; conditions: for IC50: Homo sapiens, HepG2, 48 h; for Activity: human, hepg2, 48 h; in short: as §1
[5] = test system: HepG2; experiment: Cytotoxicity against human HepG2 cells up to 100 uM after 48 hrs by MTT assay; type: cell-based; conditions: hepg2, 48 h; in short: as §1
[6] = test system: Entamoeba histolytica; experiment: Antiamoebic activity against Entamoeba histolytica HM-1:IMSS after 72 hrs by microdilution method; type: functional, organism-based
In short: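 E. histolytica HM1:IMSS trophozoites in Diamond TYIS-33 medium; 1 mg mL-1 DMSO stocks, two-fold serial dilutions; 1.7 × 10^4 amoebae/well; sealed, gassed with nitrogen 10 min, 35.5 °C for 72 h. Wells methanol-fixed, eosin-stained, dye released in 0.1N NaOH, OD 490 nm. % inhibition vs control plotted against log dose; IC50 by linear regression. Triplicate, repeated thrice.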

[7] = Cytotoxicity against human HepG2 cells assessed as viable cells at 25 uM after 48 hrs by MTT assay; type: cell-based; conditions: read-out: Activity; in short: as §1

| Structure (SMILES) | selectivity ratio [1] | Activity [2] | viability at 48 h, 3.13 µM [3] [%] | IC50 [4] [µM] | Activity [4] | Activity [5] | IC50 [6] [µM] | viability at 48 h, 25 µM [7] [%] |
| --- | --- | --- | --- | --- | --- | --- | --- | --- |
| O=S(=O)(c1ccccc1)n1nnnc1-c1ccc2c(c1)OCO2 | > 13.2 | Toxic | 92.5 | > 100 | Dose-dependent effect | Toxic | 7.56 | ≥ 70 |
| Cc1ccc(S(=O)(=O)n2nnnc2-c2ccc3c(c2)OCO3)cc1 | > 16.4 | Toxic | 92.5 | > 100 | Dose-dependent effect | Toxic | 6.1 | ≥ 70 |
| O=S(=O)(c1ccc(Cl)cc1)n1nnnc1-c1ccc2c(c1)OCO2 | > 20.6 | Toxic | 92.5 | > 100 | Dose-dependent effect | Toxic | 4.85 | ≥ 70 |
| O=[N+]([O-])c1ccc(S(=O)(=O)n2nnnc2-c2ccc3c(c2)OCO3)cc1 | 22.6 | Toxic | 92.5 | 84.7 | Dose-dependent effect | Toxic | 3.75 | ≥ 70 |
| O=S(=O)(c1ccc(Cl)cc1Cl)n1nnnc1-c1ccc2c(c1)OCO2 | 12.3 | Toxic | 92.5 | 85 | Dose-dependent effect | Toxic | 6.9 | ≥ 70 |
| CC(C)c1ccc(S(=O)(=O)n2nnnc2-c2ccc3c(c2)OCO3)cc1 | > 15.9 | Toxic | 92.5 | > 100 | Dose-dependent effect | Toxic | 6.28 | ≥ 70 |
| O=S(=O)(Nc1nc(NS(=O)(=O)c2ccccc2)nc(-c2ccc3c(c2)OCO3)n1)c1ccccc1 | > 38.5 | Toxic | 92.5 | > 100 | Dose-dependent effect | Toxic | 2.6 | ≥ 70 |
| Cc1ccc(S(=O)(=O)Nc2nc(NS(=O)(=O)c3ccc(C)cc3)nc(-c3ccc4c(c3)OCO4)n2)cc1 | > 46.5 | Toxic | 92.5 | > 100 | Dose-dependent effect | Toxic | 2.15 | ≥ 70 |
| O=S(=O)(Nc1nc(NS(=O)(=O)c2ccc(Cl)cc2)nc(-c2ccc3c(c2)OCO3)n1)c1ccc(Cl)cc1 | > 95.2 | Toxic | 92.5 | > 100 | Dose-dependent effect | Toxic | 1.05 | ≥ 70 |
| O=[N+]([O-])c1ccc(S(=O)(=O)Nc2nc(NS(=O)(=O)c3ccc([N+](=O)[O-])cc3)nc(-c3ccc4c(c3)OCO4)n2)cc1 | > 98 | Toxic | 92.5 | > 100 | Dose-dependent effect | Toxic | 1.02 | ≥ 70 |
| O=S(=O)(Nc1nc(NS(=O)(=O)c2ccc(Cl)cc2Cl)nc(-c2ccc3c(c2)OCO3)n1)c1ccc(Cl)cc1Cl | > 39.1 | Toxic | 92.5 | > 100 | Dose-dependent effect | Toxic | 2.56 | ≥ 70 |
| CC(C)c1ccc(S(=O)(=O)Nc2nc(NS(=O)(=O)c3ccc(C(C)C)cc3)nc(-c3ccc4c(c3)OCO4)n2)cc1 | > 35.1 | Toxic | 92.5 | > 100 | Dose-dependent effect | Toxic | 2.85 | ≥ 70 |
| c1cc2c(cc1-c1nnn[nH]1)OCO2 |  | Toxic | 92.5 |  | Dose-dependent effect | Toxic | 14.2 | ≥ 70 |
| Nc1nc(N)nc(-c2ccc3c(c2)OCO3)n1 |  | Toxic | 92.5 |  | Dose-dependent effect | Toxic | 3.54 | ≥ 70 |
| Cc1ncc([N+](=O)[O-])n1CCO [METRONIDAZOLE] | > 55.5 |  | 92.5 | > 100 |  |  |  |  |
